In ChEMBL document CHEMBL1140128 (J Med Chem, 2008):
pEC50, pKi: −log10 of the molar value. Calls of active or inactive are those of the source. The rule behind the calls is not given here.

Experiments:
[1] = biological target: Melanocyte-stimulating hormone receptor (Mus musculus, UniProt Q01727); experiment: Agonist activity at mouse MC1R expressed in HEK293 cells by CRE/beta-galactosidase reporter gene assay; format: functional, cell-based
In short: (§1)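 HEK293 cells stably expressing the mouse receptor (G418 selection) were transfected with CRE/β-galactosidase reporter. Lysates were read with ONPG substrate at OD405 and normalized to protein (OD595) and to a 10^-4 M forskolin control.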

Melanocortin receptor 4 [2] = biological target: T1, Melanocortin receptor 4 (Mus musculus, UniProt P56450); experiment: Agonist activity at mouse MC4R expressed in HEK293 cells by CRE/beta-galactosidase reporter gene assay; format: functional, cell-based
T1 sequence (P56450 whole entry): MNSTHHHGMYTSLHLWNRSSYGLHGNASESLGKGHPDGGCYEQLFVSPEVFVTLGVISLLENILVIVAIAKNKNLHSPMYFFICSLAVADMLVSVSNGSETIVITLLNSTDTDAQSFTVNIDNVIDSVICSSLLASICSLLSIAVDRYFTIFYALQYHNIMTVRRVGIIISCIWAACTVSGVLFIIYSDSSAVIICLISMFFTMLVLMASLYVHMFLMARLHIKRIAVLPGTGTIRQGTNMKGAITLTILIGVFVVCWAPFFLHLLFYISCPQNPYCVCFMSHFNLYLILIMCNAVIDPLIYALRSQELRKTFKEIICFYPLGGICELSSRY
In short: as §1, with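 “reporter. After 48 h they were stimulated for 6 h with peptide (10^-4–10^-12 M) in DMEM with 0.1 mg/mL BSA and 0.1 mM IBMX.” for “reporter.”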

Melanocortin receptor 5 = Melanocortin receptor 5 (Mus musculus, UniProt P41149); experiment: Agonist activity at mouse MC5R expressed in HEK293 cells by CRE/beta-galactosidase reporter gene assay; format: functional, cell-based
Sequence of Melanocortin receptor 5 (P41149 whole entry): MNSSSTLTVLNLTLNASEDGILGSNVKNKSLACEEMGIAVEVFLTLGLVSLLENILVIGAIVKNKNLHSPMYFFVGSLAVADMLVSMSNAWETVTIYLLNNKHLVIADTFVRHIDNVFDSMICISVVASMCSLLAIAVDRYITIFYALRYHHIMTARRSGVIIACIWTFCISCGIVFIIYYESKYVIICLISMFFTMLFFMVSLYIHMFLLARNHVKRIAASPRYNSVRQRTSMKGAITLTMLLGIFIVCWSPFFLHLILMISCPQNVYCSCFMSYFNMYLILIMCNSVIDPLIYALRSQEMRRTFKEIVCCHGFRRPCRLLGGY
In short: as §1, with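 “reporter. After 48 h they were stimulated for 6 h with peptide (10^-4–10^-12 M) in DMEM with 0.1 mg/mL BSA and 0.1 mM IBMX.” for “reporter.”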

[3] = biological target: Melanocyte-stimulating hormone receptor (Mus musculus) (UniProt Q01727); experiment: Agonist activity at mouse MC1R expressed in HEK293 cells by CRE/beta-galactosidase reporter gene assay relative to Ac-His-DPhe7-Arg-Trp-NH2 peptide; format: functional, cell-based
Sequence of Melanocyte-stimulating hormone receptor (Mus musculus) (Q01727 whole entry, looked up): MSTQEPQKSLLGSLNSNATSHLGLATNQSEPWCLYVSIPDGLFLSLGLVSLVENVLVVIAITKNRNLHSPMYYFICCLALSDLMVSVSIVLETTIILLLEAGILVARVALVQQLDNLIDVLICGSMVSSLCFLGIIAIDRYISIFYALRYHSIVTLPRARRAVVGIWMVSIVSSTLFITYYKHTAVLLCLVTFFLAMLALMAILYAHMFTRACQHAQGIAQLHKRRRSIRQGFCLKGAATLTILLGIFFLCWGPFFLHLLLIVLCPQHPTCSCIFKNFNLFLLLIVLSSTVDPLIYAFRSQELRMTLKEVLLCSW
In short: as §1, with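 “reporter. After 48 h they were stimulated for 6 h with peptide (10^-4–10^-12 M) in DMEM with 0.1 mg/mL BSA and 0.1 mM IBMX.” for “reporter.”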

[4] = biological target: Melanocortin receptor 3 (Mus musculus) (UniProt P33033); experiment: Agonist activity at mouse MC3R expressed in HEK293 cells by CRE/beta-galactosidase reporter gene assay relative to Ac-His-DPhe7-Arg-Trp-NH2 peptide; format: functional, cell-based
Sequence of Melanocortin receptor 3 (Mus musculus) (P33033 whole entry): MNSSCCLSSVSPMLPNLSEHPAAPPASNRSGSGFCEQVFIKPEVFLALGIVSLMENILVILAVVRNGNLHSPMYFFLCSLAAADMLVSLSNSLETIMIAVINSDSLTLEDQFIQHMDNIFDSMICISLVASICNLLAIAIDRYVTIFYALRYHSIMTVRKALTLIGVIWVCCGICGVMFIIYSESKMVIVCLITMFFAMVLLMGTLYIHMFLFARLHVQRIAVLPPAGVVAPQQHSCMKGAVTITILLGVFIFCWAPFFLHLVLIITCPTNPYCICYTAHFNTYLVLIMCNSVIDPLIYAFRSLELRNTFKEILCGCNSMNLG
In short: as §1, with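 “reporter. After 48 h they were stimulated for 6 h with peptide (10^-4–10^-12 M) in DMEM with 0.1 mg/mL BSA and 0.1 mM IBMX.” for “reporter.”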

[5] = biological target: Melanocortin receptor 4 (Mus musculus) (UniProt P56450); experiment: Agonist activity at mouse MC4R expressed in HEK293 cells by CRE/beta-galactosidase reporter gene assay relative to Ac-His-DPhe7-Arg-Trp-NH2 peptide; format: functional, cell-based
Sequence of Melanocortin receptor 4 (Mus musculus) (P56450 whole entry): as the sequence (P56450 whole entry) above
In short: as §1, with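 “reporter. After 48 h they were stimulated for 6 h with peptide (10^-4–10^-12 M) in DMEM with 0.1 mg/mL BSA and 0.1 mM IBMX.” for “reporter.”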

[6] = biological target: Melanocortin receptor 5 (Mus musculus) (UniProt P41149); experiment: Agonist activity at mouse MC5R expressed in HEK293 cells by CRE/beta-galactosidase reporter gene assay relative to Ac-His-DPhe7-Arg-Trp-NH2 peptide; format: functional, cell-based
Sequence of Melanocortin receptor 5 (Mus musculus) (P41149 whole entry): as the sequence (P41149 whole entry) above
In short: as §1, with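 “reporter. After 48 h they were stimulated for 6 h with peptide (10^-4–10^-12 M) in DMEM with 0.1 mg/mL BSA and 0.1 mM IBMX.” for “reporter.”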

Mus musculus [7] = species on record: Mus musculus; experiment: Selectivity for mouse MC4R over mouse MC1R by CRE/beta-galactosidase reporter gene assay
Mus musculus [8] = species on record: Mus musculus; experiment: Selectivity for mouse MC4R over mouse MC3R by CRE/beta-galactosidase reporter gene assay
Melanocortin receptor 3 [9] = biological target: T2, Melanocortin receptor 3 (Mus musculus, UniProt P33033); experiment: Antagonist activity at mouse MC3R expressed in HEK293 cells assessed as effect on MT2 peptide-induced response by CRE/beta-galactosidase reporter gene assay; format: functional, cell-based; conditions: for Kb: read-out: pA2 (converted)
T2 sequence (P33033 whole entry): as the sequence (P33033 whole entry) above
In short: (§2)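 Mouse MC3R HEK293 stable line carrying transfected CRE/β-galactosidase reporter, 6 h stimulation in IBMX-containing medium. Peptides tested for dose-dependent competitive displacement of MTII agonist at up to 10 μM (footnote: up to 100 μM).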

Melanocortin receptor 3 [10] = biological target: T2, Melanocortin receptor 3; experiment: Agonist activity at mouse MC3R expressed in HEK293 cells by CRE/beta-galactosidase reporter gene assay; format: functional, cell-based; in short: as §1
Melanocortin receptor 4 [11] = biological target: T1, Melanocortin receptor 4; experiment: Antagonist activity at mouse MC4R expressed in HEK293 cells assessed as effect on MT2 peptide-induced response by CRE/beta-galactosidase reporter gene assay; format: functional, cell-based; conditions: read-out: pA2 (converted)
[12] = biological target: Melanocortin receptor 3 (Mus musculus) (UniProt P33033); experiment: Agonist activity at mouse MC3R expressed in HEK293 cells up to 100 uM by CRE/beta-galactosidase reporter gene assay; format: functional, cell-based
In short: as §1, with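 “reporter. After 48 h they were stimulated for 6 h with peptide (10^-4–10^-12 M) in DMEM with 0.1 mg/mL BSA and 0.1 mM IBMX.” for “reporter.”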

[13] = biological target: Melanocortin receptor 3 (Mus musculus) (UniProt P33033); experiment: Antagonist activity at mouse MC3R expressed in HEK293 cells assessed as effect on MT2 peptide-induced response up to 100 uM by CRE/beta-galactosidase reporter gene assay; format: functional, cell-based; in short: as §2

Sequence of Melanocyte-stimulating hormone receptor (Q01727 whole entry): as the sequence (Q01727 whole entry, looked up) above

CC(=O)N[C@@H](Cc1cnc[nH]1)C(=O)N[C@H](Cc1ccc(C(=O)c2ccccc2)cc1)C(=O)N[C@@H](CCCNC(=N)N)C(=O)N[C@@H](Cc1c[nH]c2ccccc12)C(N)=O
pEC50 [1]: 6.74 | pEC50 (Melanocortin receptor 4 [2]): 7.20 | pEC50 (Melanocortin receptor 5): 7.29

CC(=O)N[C@@H](Cc1cnc[nH]1)C(=O)N[C@H](Cc1ccccc1)C(=O)N[C@@H](CCCNC(=N)N)C(=O)N[C@@H](Cc1c[nH]c2ccccc12)C(N)=O
fold change (FC) [3]: 1 | fold change (FC) [4]: 1 | fold change (FC) [5]: 1 | fold change (FC) [6]: 1

CC(=O)N[C@@H](Cc1cnc[nH]1)C(=O)N[C@H](Cc1ccc(Cl)cc1)C(=O)N[C@@H](CCCNC(=N)N)C(=O)N[C@@H](Cc1c[nH]c2ccccc12)C(N)=O
fold change (FC) [6]: -2 | Ratio EC50 (Mus musculus [7]): 200 | Ratio EC50 (Mus musculus [8]): 200

CC(=O)N[C@@H](Cc1cnc[nH]1)C(=O)N[C@H](Cc1ccc([N+](=O)[O-])cc1)C(=O)N[C@@H](CCCNC(=N)N)C(=O)N[C@@H](Cc1c[nH]c2ccccc12)C(N)=O
fold change (FC) [4]: 5

CC(=O)N[C@@H](Cc1cnc[nH]1)C(=O)N[C@H](Cc1ccc(Cl)c(Cl)c1)C(=O)N[C@@H](CCCNC(=N)N)C(=O)N[C@@H](Cc1c[nH]c2ccccc12)C(N)=O
fold change (FC) [3]: 1

CC(=O)N[C@@H](Cc1cnc[nH]1)C(=O)N[C@H](Cc1ccc(N)cc1)C(=O)N[C@@H](CCCNC(=N)N)C(=O)N[C@@H](Cc1c[nH]c2ccccc12)C(N)=O
fold change (FC) [3]: 21 | fold change (FC) [4]: 130 | fold change (FC) [5]: 96 | fold change (FC) [6]: 69

CC(=O)N[C@@H](Cc1cnc[nH]1)C(=O)N[C@H](Cc1ccc(Br)cc1)C(=O)N[C@@H](CCCNC(=N)N)C(=O)N[C@@H](Cc1c[nH]c2ccccc12)C(N)=O
pKi (Melanocortin receptor 3 [9]): 6.46 | Kb (Melanocortin receptor 3 [9]): 28.8 nM

CC(=O)N[C@@H](Cc1cnc[nH]1)C(=O)N[C@H](Cc1ccc(F)cc1)C(=O)N[C@@H](CCCN=C(N)N)C(=O)N[C@@H](Cc1c[nH]c2ccccc12)C(N)=O
pEC50 [1]: 7.27

CC(=O)N[C@H](Cc1cnc[nH]1)C(=O)NC(Cc1ccc2ccccc2c1)C(=O)N[C@@H](CCCNC(=N)N)C(=O)N[C@@H](Cc1c[nH]c2ccccc12)C(N)=O (stereo in doubt)
pKi (Melanocortin receptor 3 [9]): 5.30

CC(=O)N[C@@H](Cc1cnc[nH]1)C(=O)N[C@H](Cc1ccc(C)cc1)C(=O)N[C@@H](CCCNC(=N)N)C(=O)N[C@@H](Cc1c[nH]c2ccccc12)C(N)=O
fold change (FC) [5]: 2 | fold change (FC) [6]: 2

CC(=O)N[C@@H](Cc1cnc[nH]1)C(=O)N[C@H](Cc1ccc(O)cc1)C(=O)N[C@@H](CCCNC(=N)N)C(=O)N[C@@H](Cc1c[nH]c2ccccc12)C(N)=O
pEC50 [1]: 5.59 | fold change (FC) [3]: 23 | pEC50 (Melanocortin receptor 3 [10]): 4.90 | fold change (FC) [4]: 99 | pEC50 (Melanocortin receptor 4 [2]): 6.41 | fold change (FC) [5]: 171 | pEC50 (Melanocortin receptor 5): 6.14 | fold change (FC) [6]: 223

CC(=O)N[C@@H](Cc1cnc[nH]1)C(=O)N[C@H](Cc1ccc(N)cc1)C(=O)N[C@@H](CCCN=C(N)N)C(=O)N[C@@H](Cc1c[nH]c2ccccc12)C(N)=O
pEC50 (Melanocortin receptor 5): 6.65

CC(=O)N[C@@H](Cc1cnc[nH]1)C(=O)N[C@H](Cc1ccc(C(F)(F)F)cc1)C(=O)N[C@@H](CCCNC(=N)N)C(=O)N[C@@H](Cc1c[nH]c2ccccc12)C(N)=O
pKi (Melanocortin receptor 3 [9]): 5.21 | Kb (Melanocortin receptor 3 [9]): 162 nM

CC(=O)N[C@@H](Cc1cnc[nH]1)C(=O)N[C@H](Cc1ccc(C#N)cc1)C(=O)N[C@@H](CCCNC(=N)N)C(=O)N[C@@H](Cc1c[nH]c2ccccc12)C(N)=O
pEC50 (Melanocortin receptor 4 [2]): 8.55 | fold change (FC) [6]: 1

CC(=O)N[C@@H](Cc1cnc[nH]1)C(=O)N[C@H](Cc1cccc(Cl)c1)C(=O)N[C@@H](CCCNC(=N)N)C(=O)N[C@@H](Cc1c[nH]c2ccccc12)C(N)=O
Ratio EC50 (Mus musculus [8]): 140

CC(=O)N[C@@H](Cc1cnc[nH]1)C(=O)N[C@H](Cc1ccc(F)cc1)C(=O)N[C@@H](CCCNC(=N)N)C(=O)N[C@@H](Cc1c[nH]c2ccccc12)C(N)=O
fold change (FC) [3]: -2 | fold change (FC) [4]: -2 | Ratio EC50 (Mus musculus [7]): 200 | Ratio EC50 (Mus musculus [8]): 200

CC(=O)N[C@@H](Cc1cnc[nH]1)C(=O)N[C@H](Cc1ccc(Cl)c(Cl)c1)C(=O)N[C@@H](CCCN=C(N)N)C(=O)N[C@@H](Cc1c[nH]c2ccccc12)C(N)=O
pKi (Melanocortin receptor 3 [9]): 6.59 | Kb (Melanocortin receptor 3 [9]): 38 nM

CC(=O)N[C@@H](Cc1cnc[nH]1)C(=O)N[C@H](Cc1ccccc1)C(=O)N[C@@H](CCCN=C(N)N)C(=O)N[C@@H](Cc1c[nH]c2ccccc12)C(N)=O
pEC50 (Melanocortin receptor 4 [2]): 8.64 | Kb (Melanocortin receptor 4 [11]): 5.01 nM | pEC50 (Melanocortin receptor 5): 8.49

CC(=O)N[C@@H](Cc1cnc[nH]1)C(=O)N[C@H](Cc1ccc(C(C)(C)C)cc1)C(=O)N[C@@H](CCCNC(=N)N)C(=O)N[C@@H](Cc1c[nH]c2ccccc12)C(N)=O
Activity [12]: inactive | Activity [13]: inactive
